Results taken from ChEMBL document CHEMBL1125602, “Inhibitors of the protease from human immunodeficiency virus: design and modeling of a compound containing a dihydroxyethylene isostere insert with high binding affinity and effective antiviral activity” (J Med Chem, 1991).

Tests used:
[1] = biological target: Human immunodeficiency virus type 1 protease (Human immunodeficiency virus 1, UniProt Q72874); assay: Inhibitory activity against HIV-1 protease
Procedure, shortened: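 Recombinant HIV-1 protease refolded from E. coli inclusion bodies; substrate GSP (H-Val-Ser-Gln-Asn-Tyr-Pro-Ile-Val-OH) at 2.5 mM. Run at 30 °C in 100 mM sodium acetate pH 5.5 with 10% glycerol, 5% ethylene glycol, 0.1% Nonidet P-40. Inhibitor added before enzyme, five to seven concentrations. Stopped at 30 min with TFA, products by HPLC; Ki from Dixon plots.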

[2] = The compound was tested for its antiviral activity against vaccinia virus in CV-1 monkey cells at 10 uM; format: functional; conditions: Cercopithecidae

| SMILES | Ki [1] [nM] | inhibition at 10 µM [2] [%] |
| --- | --- | --- |
| CC[C@H](C)[C@H](NC(=O)[C@H](CC(C)C)[C@@H](O)[C@H](O)[C@H](CC1CCCCC1)NC(=O)[C@H](Cc1c[nH]cn1)NC(=O)COc1cccc2ccccc12)C(=O)NCc1ccccn1 | 5 | – |
| CC[C@H](C)[C@H](NC(=O)[C@@H](CC(C)C)[C@@H](O)[C@H](O)[C@H](CC(C)C)NC(=O)[C@H](Cc1c[nH]cn1)NC(=O)COc1cccc2ccccc12)C(=O)NCc1ccccn1 | 220 | – |
| CC[C@H](C)[C@H](NC(=O)[C@H](C(C)C)[C@@H](O)[C@H](O)[C@H](CC(C)C)NC(=O)[C@H](Cc1c[nH]cn1)NC(=O)COc1cccc2ccccc12)C(=O)NCc1ccccn1 | 5 | – |
| CC[C@H](C)[C@H](NC(=O)[C@H](C(C)C)[C@@H](O)[C@H](O)[C@H](CC1CCCCC1)NC(=O)CC1CCCCC1)C(=O)NCc1ccccn1 | 22 | 80 |
| CC[C@H](C)[C@H](NC(=O)[C@H](C(C)C)[C@@H](O)[C@H](O)[C@H](CC1CCCCC1)NC(=O)[C@H](Cc1c[nH]cn1)NC(=O)COc1cccc2ccccc12)C(=O)NCc1ccccn1 | < 1 | – |
| CC[C@H](C)[C@H](NC(=O)[C@H](C(C)C)[C@@H](O)[C@H](O)[C@H](CC1CCCCC1)NC(=O)[C@H](Cc1c[nH]cn1)NC(=O)CO)C(=O)NCc1ccccn1 | 4 | 0 |
| CC[C@H](C)[C@H](NC(=O)[C@H](C(C)C)[C@@H](O)[C@H](O)[C@H](CC1CCCCC1)NC(=O)[C@H](Cc1c[nH]cn1)NC(=O)CN)C(=O)NCc1ccccn1 | 11 | 0 |
| CC[C@H](C)[C@H](NC(=O)[C@H](C(C)C)[C@@H](O)[C@H](O)[C@H](CC1CCCCC1)NC(=O)[C@H](Cc1c[nH]cn1)NC(=O)COc1ccccc1)C(=O)NCc1ccccn1 | 2 | 100 |
| CC[C@H](C)[C@H](NC(=O)[C@H](C(C)C)[C@H](O)[C@H](O)[C@H](CC(C)C)NC(=O)[C@H](Cc1c[nH]cn1)NC(=O)[C@@H](Cc1ccccc1)NC(=O)OC(C)(C)C)C(=O)NCc1ccccn1 | 500 | – |
| CC[C@H](C)[C@H](NC(=O)[C@H](C(C)C)[C@@H](O)[C@H](O)[C@H](CC(C)C)NC(=O)[C@H](Cc1c[nH]cn1)NC(=O)COc1ccccc1)C(=O)NCc1ccccn1 | 5 | – |
| CC[C@H](C)[C@H](NC(=O)[C@H](C(C)C)[C@@H](O)[C@H](O)[C@H](CC(C)C)NC(=O)[C@H](Cc1c[nH]cn1)NC(=O)[C@@H](Cc1ccccc1)NC(=O)OC(C)(C)C)C(=O)NCc1ccccn1 | 28 | – |
| CC[C@H](C)[C@H](NC(=O)[C@@H](Cc1ccccc1)[C@@H](O)[C@H](O)[C@H](Cc1ccccc1)NC(=O)[C@H](Cc1c[nH]cn1)NC(=O)COc1cccc2ccccc12)C(=O)NCc1ccccn1 | 12 | – |
| CC[C@H](C)[C@H](NC(=O)[C@H](CC1CCCCC1)[C@@H](O)[C@H](O)[C@H](CC1CCCCC1)NC(=O)[C@H](Cc1c[nH]cn1)NC(=O)COc1cccc2ccccc12)C(=O)NCc1ccccn1 | 26 | – |
| CC[C@H](C)[C@H](NC(=O)[C@H](CC(C)C)[C@@H](O)[C@H](O)[C@H](CC(C)C)NC(=O)[C@H](Cc1c[nH]cn1)NC(=O)COc1cccc2ccccc12)C(=O)NCc1ccccn1 | 7 | – |
